Test: Toxicity liver stage against HepG2, at 10uM
Type: cell-based
Set-up: test concentration 10 uM, cell line HepG2-A16-CD81EGFP
Conditions: human, HepG2-A16-CD81EGFP cells; read-out: INHIBITION
How it was run: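 Uninfected HepG2-A16-CD81EGFP cells, 3 × 10^3 per well, 1536-well, plated on prespotted compound at 10 μM final, parasite-free screening media added to match infected plates; puromycin 10 μM positive, DMSO 0.5% negative; run in parallel with 48 h PbLuc assay at 37 °C, 5% CO2; viability by CellTiter-Glo luminescence, normalized to controls.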

O=C(c1cncs1)N1CCc2[nH]nc(Nc3ccccc3)c2C1
cytotoxicity at 10 µM: 8.26%

O=C(NCc1ccc(-c2ccn[nH]2)cc1)N1CCC(N2CCCC2)C1 (stereo unspecified)
cytotoxicity at 10 µM: -8.35%

C/C(NC(=O)c1ccccn1)=C1\C(=O)C[C@@H]2[C@H]1C2(C)C
cytotoxicity at 10 µM: 7.66%

COC(C(=O)NC1CC1)c1ccccc1 (stereo unspecified)
cytotoxicity at 10 µM: -3.73%

CN(C)C(=O)N1CCC2(CC1)CNc1ccc(F)cc12
cytotoxicity at 10 µM: 8.88%

COCC(=O)N1CCCn2c(CN3CCCC3=O)nnc2C1
cytotoxicity at 10 µM: -123%

Cn1nnc2c1CCN(Cc1ccccn1)C2COCc1ccccc1 (stereo unspecified)
cytotoxicity at 10 µM: -117%

O=C(O)C1(Oc2cccc(F)c2)CCN(C2CCOCC2)CC1
cytotoxicity at 10 µM: -7.16%

Cc1ccsc1CNc1ccc(C(=O)N2CCNC(=O)C2)cn1
cytotoxicity at 10 µM: 7.04%

NC(=O)NC(=O)CCSCc1cc(F)cc2cccnc12
cytotoxicity at 10 µM: 1.88%

CN(C)c1cccc(C(=O)Nc2ccn(CCc3ccncc3)n2)c1
cytotoxicity at 10 µM: 0.209%

CN(C)c1nc(-c2ccncc2)nc2c1CCN(C(=O)[C@H](N)CO)C2
cytotoxicity at 10 µM: 8.01%

O=C1CC(C(=O)NCc2ccccc2Oc2ccccc2F)CCN1 (stereo unspecified)
cytotoxicity at 10 µM: -2.81%

Cc1ccc(=O)n(Cc2csc(N(C)C3CC3)n2)n1
cytotoxicity at 10 µM: 4.09%

CC(C)NC(=O)N1CCCC2(CC(C(=O)Nc3ccccc3)=NO2)C1 (stereo unspecified)
cytotoxicity at 10 µM: -3.36%

CN1C(=O)C2(CC(=O)Nc3[nH]ncc32)c2ccc(F)cc21 (stereo unspecified)
cytotoxicity at 10 µM: -1.52%

Cc1noc(CNC(=O)NCCOc2ccc(Cl)cc2)n1
cytotoxicity at 10 µM: 1.92%

CCCC(=O)N1CCC(Cc2ccccc2-c2ccccc2)(C(N)=O)C1 (stereo unspecified)
cytotoxicity at 10 µM: -23.6%

CN(C)S(=O)(=O)N1CC[C@@H]2CN(Cc3cnn(C)c3)C[C@@H]2C1
cytotoxicity at 10 µM: 13.5%

Cc1cccc(C(=O)Nc2cccc3c2CCCC3)n1
cytotoxicity at 10 µM: -2.35%

c1ccc(CN2CCc3ncnc(C4CCOC4)c3CC2)nc1 (stereo unspecified)
cytotoxicity at 10 µM: 8.88%

Cc1cc(C)c2c(c1)C(CC(=O)O)C(=O)N2 (stereo unspecified)
cytotoxicity at 10 µM: 7.16%

CC(C)(C)c1oc(C(N)=O)cc1CN1CCCCC(N)C1 (stereo unspecified)
cytotoxicity at 10 µM: 5.94%

CCc1cnc(CN(C)C(=O)NC2CCN(C)C2=O)s1 (stereo unspecified)
cytotoxicity at 10 µM: -0.786%

Cn1nc(COc2cncnc2)c2c1CCN(Cc1ccco1)C2
cytotoxicity at 10 µM: 9.64%

CN(Cc1ccsc1)C(=O)c1ccc(S(=O)(=O)NC(C)(C)C)cc1
cytotoxicity at 10 µM: -8.01%

O=C(Cc1ccc2c(c1)OCO2)N1CCN(c2ccncc2)CC1
cytotoxicity at 10 µM: -22.9%

CN(C)CCN1C(=O)CC[C@@H]2[C@H]1CCN2C(=O)c1ccc(C#N)cc1
cytotoxicity at 10 µM: -7.82%

CC(C)N(C)Cc1cnc2n1CCN(C(=O)Cc1cccs1)C2C (stereo unspecified)
cytotoxicity at 10 µM: 7.86%

O=C(c1ccoc1)N1CC[C@@H]2O[C@@H](COCCN3CCCC3)CC[C@@H]21
cytotoxicity at 10 µM: -89.7%

O=C(c1ccc(NC2CC2)nc1)N1CCC(Nc2cccnn2)CC1
cytotoxicity at 10 µM: -12.6%

Cc1cccc(CN2CC[C@@H]3[C@@H]2CCN3C(=O)c2cc(C)oc2C)n1
cytotoxicity at 10 µM: -4.42%

CC(C)(C)c1cc(C(=O)N2CCC(c3cnccn3)CC2)[nH]n1
cytotoxicity at 10 µM: 0.775%

COC(=O)N1CCCCC1C(=O)N1CCN(c2cccnc2)CC1 (stereo unspecified)
cytotoxicity at 10 µM: -10.6%

Cn1cccc1-c1cc(C(=O)NCCCc2csc(N)n2)[nH]n1
cytotoxicity at 10 µM: -8.9%

CCC(C)NC(=O)CCn1ccc(C)n1 (stereo unspecified)
cytotoxicity at 10 µM: -0.634%

O=C(c1cccc(=O)[nH]1)N(Cc1ccsc1)CC1CCCO1 (stereo unspecified)
cytotoxicity at 10 µM: -11.5%

O=C1CCCN1CCC1CCCCN1C(=O)c1ccc(SCCO)cc1 (stereo unspecified)
cytotoxicity at 10 µM: -43%

COc1ccc(CNC(C)c2cccc(Br)c2)c(OC)c1OC (stereo unspecified)
cytotoxicity at 10 µM: 9.75%

Cn1cnnc1C1CCCN(C(=O)c2ccccc2Cl)C1 (stereo unspecified)
cytotoxicity at 10 µM: 3.59%

CC(C)CCc1n[nH]c(C(=O)O)c1Br
cytotoxicity at 10 µM: -3.09%

CCN(C(=O)c1ccc(-n2ncc(C#N)c2N)cc1)C1CCCC1
cytotoxicity at 10 µM: -13%

COCC(=O)N1CCN(C(=O)c2cccs2)[C@@H](C(=O)OC)C1
cytotoxicity at 10 µM: -8.64%

CCC(NCc1ccccc1Cl)c1ccccc1OCC(=O)NC (stereo unspecified)
cytotoxicity at 10 µM: 13.3%

COCCN1CCN(CCCS(=O)(=O)N(C)C)CC1C (stereo unspecified)
cytotoxicity at 10 µM: 3.54%

Cc1nc(C(=O)N2CCOC(Cc3ccc(F)cc3)C2)co1 (stereo unspecified)
cytotoxicity at 10 µM: -1.39%

COc1cc(C(=O)NS(=O)(=O)c2cccc(C#N)c2)cc(OC)c1Br
cytotoxicity at 10 µM: -9.67%

CC(C)(CNC(=O)c1ccc(Cl)o1)NC(=O)OC(C)(C)C
cytotoxicity at 10 µM: -2.25%

CCC(NC1Cc2ccccc2C1)c1ccc(S(C)(=O)=O)cc1 (stereo unspecified)
cytotoxicity at 10 µM: -2.02%

Cc1noc(C(C)N2CCN(Cc3nc(C)c(C)o3)CC2)n1 (stereo unspecified)
cytotoxicity at 10 µM: 0.397%

CCc1nc(C2CCCN2Cc2noc(Cc3ccccc3)n2)no1 (stereo unspecified)
cytotoxicity at 10 µM: 1.29%

CC(C)c1nc(CN2CCCN(c3nccs3)CC2)no1
cytotoxicity at 10 µM: -11.5%

O=C(Nc1cccnn1)NC(CCCO)c1ccccc1 (stereo unspecified)
cytotoxicity at 10 µM: -0.908%

COc1ncccc1CNC(=O)c1csc(Br)c1
cytotoxicity at 10 µM: -8.03%

Cc1nc(CN(CCS(C)(=O)=O)C(C)C)cs1
cytotoxicity at 10 µM: -44.2%

COc1ccc(CCN(C)C(C(=O)O)c2ccc(F)c(C)c2)cc1OC (stereo unspecified)
cytotoxicity at 10 µM: 2.93%

CCC(C)N(Cc1cccnc1)Cc1cc2c(cc1Cl)OCO2 (stereo unspecified)
cytotoxicity at 10 µM: 6.16%

Cn1nc(CN2CCCC2)c2c1CN(C(=O)c1ccncc1F)CC2
cytotoxicity at 10 µM: -154%

Cc1nn(C)c2c(NCCCn3cccn3)nc(C3CC3)nc12
cytotoxicity at 10 µM: 12.9%

CCc1nnc2n1CCN(C(=O)c1cnc3ccccc3n1)C2
cytotoxicity at 10 µM: -7.7%

Nc1nccc(C2CCN(CCO)C2)n1 (stereo unspecified)
cytotoxicity at 10 µM: 0.51%

Cc1cc(NC(=O)Cn2cnc(-c3cccs3)cc2=O)sn1
cytotoxicity at 10 µM: 0.0962%

O=C1NCCN1C1CCN(Cc2ccccn2)CC1
cytotoxicity at 10 µM: 4.08%

CCn1ncc2c1CN(C(=O)c1cscn1)CC2COC (stereo unspecified)
cytotoxicity at 10 µM: -79.1%

COCCN(Cc1ccncc1)C(=O)C1COc2c(cccc2OC)C1 (stereo unspecified)
cytotoxicity at 10 µM: -14.6%

Cc1nc(C2CCCN2CCCn2c(=O)oc3ccccc32)no1 (stereo unspecified)
cytotoxicity at 10 µM: 6.91%

NC(=O)C1(Cc2ccc(-c3ccccc3)cc2)CCCNC1 (stereo unspecified)
cytotoxicity at 10 µM: 0.772%

O=C(NCc1nncn1C1CC1)c1ccccc1OCC1CC1
cytotoxicity at 10 µM: 3.36%

CNC(=O)c1nc2c(s1)CCN(C(=O)c1cccc(OC)c1)CC2
cytotoxicity at 10 µM: 9.84%

CCc1nc(C2CCCN2C(=O)CCCOc2cccc(F)c2)no1 (stereo unspecified)
cytotoxicity at 10 µM: 11.1%

CCNC(=O)c1c2c(N3CCN(C)CC3)ncnc2n2ccccc12
cytotoxicity at 10 µM: -74.8%

CN1CCOC[C@H]1c1nc(-c2ccc(F)cc2F)c[nH]1
cytotoxicity at 10 µM: -5.66%

Cc1cc(C)nc(NCCC(=O)NCCn2ccnc2C)n1
cytotoxicity at 10 µM: 2.77%

CCOC1Sc2nnc(C)n2N=C1c1ccc(Cl)cc1 (stereo unspecified)
cytotoxicity at 10 µM: 11.3%

CC(NC(=O)CNCCn1cccn1)c1ccc2c(c1)CCCC2 (stereo unspecified)
cytotoxicity at 10 µM: -11.4%

CCc1nn(C)c(Cl)c1CN1CCN(c2ccc(Cl)nn2)CC1
cytotoxicity at 10 µM: 8.01%

CCn1cnnc1C1CCN(C(=O)c2ccc(OC(C)C)nc2)CC1
cytotoxicity at 10 µM: 1.14%

CN1CCC(N2CCN3C(=O)NC[C@H]3C2)CC1
cytotoxicity at 10 µM: 2.26%

CCc1cn[nH]c1C1CCN(c2cc(C)c3cccc(OC)c3n2)CC1
cytotoxicity at 10 µM: 19%

Cc1nc2c(c(C)c1CC(=O)NCc1ccc(F)cc1)c(=O)[nH]n2C
cytotoxicity at 10 µM: -15.9%

c1ccc(N2CCC(NCc3cccc4cn[nH]c34)C2)cc1 (stereo unspecified)
cytotoxicity at 10 µM: 13.6%

Cc1nn(CCO)c(C)c1CNCc1cccnc1N(C)C
cytotoxicity at 10 µM: -9.89%

CN(C)c1ccc(C(=O)NCc2csc(Br)c2)cn1
cytotoxicity at 10 µM: -4.97%

COCC1c2nnn(CC3CC3)c2CCN1C(=O)CS(C)(=O)=O (stereo unspecified)
cytotoxicity at 10 µM: -129%

COc1ccccc1Oc1ncccc1CNC(=O)[C@@H](N)CCO
cytotoxicity at 10 µM: -17.5%

CNC(=O)[C@H]1C[C@@H]2CN(C(=O)c3ccc(C)nc3)C[C@@H]2N1C
cytotoxicity at 10 µM: -107%

CN(C)c1cc(C(=O)N2CCCCC2CNS(C)(=O)=O)ccn1 (stereo unspecified)
cytotoxicity at 10 µM: -16%

Cc1cc(C)n(CC(=O)Nc2cc(-c3ccncc3)[nH]n2)n1
cytotoxicity at 10 µM: -5.77%

CCc1nc(CN2CCCC(NCc3nc(C)c(C)o3)C2)no1 (stereo unspecified)
cytotoxicity at 10 µM: -12.1%

CC(C)CN1CCC2(CC1)CC(NS(C)(=O)=O)c1ccccc1O2 (stereo unspecified)
cytotoxicity at 10 µM: -4.44%

O=c1cc(Cn2ccnc2)nc2n1CCCN(Cc1ccsc1)C2
cytotoxicity at 10 µM: -0.808%

Cn1ncc2c1C(COCC1CC1)CN(Cc1ccc(F)cc1)C2 (stereo unspecified)
cytotoxicity at 10 µM: 1.23%

CC(C)C(O)C1CCN(c2ccnc(C(=O)NCc3ccco3)c2)CC1 (stereo unspecified)
cytotoxicity at 10 µM: -0.598%

CC(C)OCCC(=O)Nc1cccc(N2CCN(CC3CC3)CC2)c1
cytotoxicity at 10 µM: -1.11%

Cn1ncc(NC(=O)Cn2cc(-c3ccc(F)cn3)cn2)n1
cytotoxicity at 10 µM: 7.16%

CC(C)NC(=O)CN(C)CC(=O)Nc1ccnn1C(C)C1CC1 (stereo unspecified)
cytotoxicity at 10 µM: -6%

Cc1csc2c(N3CCC(NCCCc4cnn(C)c4)CC3)ncnc12
cytotoxicity at 10 µM: 0.301%

Cc1cc(NCCO)nc2[nH]nc(N)c12
cytotoxicity at 10 µM: -51.7%

CC(C)CC(CCO)CNC(=O)N1CCC1(C)C (stereo unspecified)
cytotoxicity at 10 µM: -3.25%

O=C1CN(C(=O)CN(CC2CCC2)CC(F)(F)F)CCN1
cytotoxicity at 10 µM: 0.821%

COc1c(CNCc2ccc(C(=O)NC3CC3)cc2)c(C)nn1C
cytotoxicity at 10 µM: 3.18%

CN(C)S(=O)(=O)N1CC[C@]2(C[C@@H](Oc3ncccc3F)CO2)C1
cytotoxicity at 10 µM: -67%

COCC1CC2(CCN(C(=O)c3ccco3)CC2)CN1C(C)C (stereo unspecified)
cytotoxicity at 10 µM: 4.71%

Cc1cc(C)n(CC2CCCN2C(=O)c2ccc3[nH]cnc3c2)n1 (stereo unspecified)
cytotoxicity at 10 µM: 3.18%

Cc1ncc(CN2CCC(CNS(=O)(=O)C3CC3)C2)cn1 (stereo unspecified)
cytotoxicity at 10 µM: 2.84%

Cc1noc(C)c1CC(=O)N1CCC(Nc2cccnn2)CC1
cytotoxicity at 10 µM: -15.8%

CCc1ccc(C2CC(=O)Nc3c2c(=O)[nH]n3C(C)C)cc1 (stereo unspecified)
cytotoxicity at 10 µM: -6.87%

Nc1nc2c(c(N3CCOCC3)n1)CCN(C(=O)c1ccc[nH]1)CC2
cytotoxicity at 10 µM: -2.02%

CC(C)CN1C(=O)C2(CCCC2)NC1c1c[nH]nc1-c1cccnc1 (stereo unspecified)
cytotoxicity at 10 µM: 7.76%

Cc1nc(CN2C[C@@H]3CN(C(=O)CC(F)(F)F)C[C@@H]3C2=O)cs1
cytotoxicity at 10 µM: -73.5%

O=C1CCC2(CCCN(c3ncc(F)cn3)CC2)N1Cc1ccccc1 (stereo unspecified)
cytotoxicity at 10 µM: 2.87%

Source: ChEMBL document CHEMBL4513216, “Probing the Open Global Health Chemical Diversity Library for Multistage-Active Starting Points for Next-Generation Antimalarials” (ACS Infect Dis, 2020)
